Source: ChEMBL document CHEMBL4680103, “In Vitro and in Vivo Anti-Trypanosoma cruzi Activity of New Arylamine Mannich Base-Type Derivatives” (J Med Chem, 2016)
Active and inactive are the calls of the source. The calls are words filed in the database; no cut-off is given here.

Tests used:
Trypanosoma cruzi [1] = test: Antitrypanosomal activity against Trypanosoma cruzi Arequipa epimastigote forms incubated for 72 hrs by hemocytometry; format: functional, organism-based
Method in brief: (§1)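 Epimastigotes grown in MTL medium with 10% inactivated FBS at 28 °C. Compounds were dissolved in DMSO (0.01% v/v) and added at 0.1–100 µM for 72 h. Parasites were counted in a Neubauer chamber. IC50 (50% growth inhibition) was derived by linear regression of Kc values. Values are averages of four determinations.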

Trypanosoma cruzi [2] = test: Antitrypanosomal activity against Trypanosoma cruzi Arequipa amastigote forms infected in African green monkey Vero cells incubated for 72 hrs by Giemsa staining based micrscopy; format: functional, organism-based
Method in brief: (§2)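 Vero cells (RPMI, 10% inactivated FBS, 37 °C, 5% CO2) were seeded at 1×10^4/well on coverslips and cultured 2 days. They were infected 24 h with metacyclic forms at 10:1. After washing off free parasites, drugs were added at 0.1–100 µM for 72 h. Slides were methanol-fixed and Giemsa-stained; amastigotes were counted in 200 host cells versus untreated. IC50 was calculated.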

Trypanosoma cruzi [3] = test: Antitrypanosomal activity against Trypanosoma cruzi Arequipa trypomastigote froms infected in mouse blood incubated for 24 hrs by Neubauer chamber based assay; format: functional, organism-based
Method in brief: (§3)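 Mouse blood taken at peak parasitemia (day 7) was diluted with uninfected blood to 4×10^6 trypomastigotes/mL, then 1:2 in RPMI 1640. Drugs from DMSO stocks were added at 1, 10, 25, 50 and 100 µM and incubated 24 h at 4–8 °C. Parasites were counted in a Neubauer chamber in triplicate. IC50 was calculated versus control.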

Trypanosoma cruzi [4] = test: Antitrypanosomal activity against Trypanosoma cruzi Tulahuen epimastigote forms incubated for 72 hrs by hemocytometry; format: functional, organism-based; method in brief: as §1
Trypanosoma cruzi [5] = test: Antitrypanosomal activity against Trypanosoma cruzi Tulahuen amastigote forms infected in African green monkey Vero cells incubated for 72 hrs by Giemsa staining based micrscopy; format: functional, organism-based; method in brief: as §2
Trypanosoma cruzi [6] = test: Antitrypanosomal activity against Trypanosoma cruzi Tulahuen trypomastigote froms infected in mouse blood incubated for 24 hrs by Neubauer chamber based assay; format: functional, organism-based; method in brief: as §3
Trypanosoma cruzi [7] = test: Antitrypanosomal activity against Trypanosoma cruzi SN3 epimastigote forms incubated for 72 hrs by hemocytometry; format: functional, organism-based; details: SN3, 72 h; method in brief: as §1
Trypanosoma cruzi [8] = test: Antitrypanosomal activity against Trypanosoma cruzi SN3 amastigote forms infected in African green monkey Vero cells incubated for 72 hrs by Giemsa staining based micrscopy; format: functional, organism-based; method in brief: as §2
Trypanosoma cruzi [9] = test: Antitrypanosomal activity against Trypanosoma cruzi SN3 trypomastigote froms infected in mouse blood incubated for 24 hrs by Neubauer chamber based assay; format: functional, organism-based; method in brief: as §3
Vero = test: Cytotoxicity in African green monkey Vero cells incubated for 72 hrs; format: cell-based; details: Chlorocebus sabaeus
Trypanosoma cruzi [10] = test: Antitrypanosomal activity against Trypanosoma cruzi infected in African green monkey Vero cells assessed as reduction in number of trypomastigotes measured up to 10 days by Giemsa staining based hemocytometry; format: functional; details: time day <=10
Method in brief: (§4)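 Vero cells infected with metacyclic forms (10:1) were exposed to one concentration per compound immediately after infection for 12 h at 37 °C, 5% CO2. After washing, cultures were kept 10 days with fresh medium every 48 h. Every 48 h, % infected cells and amastigotes per infected cell (200 Giemsa-stained cells) and medium trypomastigotes (Neubauer) were scored. Means of three experiments.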

Trypanosoma cruzi [11] = test: Antitrypanosomal activity against Trypanosoma cruzi infected in African green monkey Vero cells assessed as reduction in number of amastigotes per infected cell measured up to 10 days by Giemsa staining based hemocytometry; format: functional; details: time day <=10; method in brief: as §4
Trypanosoma cruzi [12] = test: Antitrypanosomal activity against Trypanosoma cruzi infected in African green monkey Vero cells assessed as reduction in infection rate measured up to 10 days by Giemsa staining based hemocytometry; format: functional; details: time day <=10; method in brief: as §4
Trypanosoma cruzi [13] = test: Antitrypanosomal activity against Trypanosoma cruzi Arequipa trypomastigotes infected in BALB/c mouse assessed as reduction in parasitemia measured during acute phase (days 0 to 40 post infection) at 50 to 100 mg/kg, po dosed on alternating days (7 to 15 days post infection); format: functional, organism-based; details: dose 50-100 mg/kg
Method in brief: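 Female BALB/c mice (8–10 weeks, 25–30 g; groups of six) were infected i.p. with 5×10^5 Arequipa blood trypomastigotes. Dosing was oral, 50 or 100 mg/kg/day, on 5 alternating days (days 7–15 pi), alongside untreated and reference-drug groups. Parasitemia was counted in 5 µL mandibular-vein blood by Neubauer chamber through day 40 pi. Data are means ± SD of six mice.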

Trypanosoma cruzi [14] = test: Antitrypanosomal activity against Trypanosoma cruzi Arequipa trypomastigotes infected in BALB/c mouse assessed as reduction in mouse mortality measured during acute phase (days 0 to 40 post infection) at 50 to 100 mg/kg, po dosed on alternating days (7 to 15 days post infection); format: functional, organism-based; details: dose 50-100 mg/kg
Trypanosoma cruzi [15] = test: Antitrypanosomal activity against Trypanosoma cruzi Arequipa trypomastigotes infected in BALB/c mouse assessed as reduction in splenomegaly by measuring weight percent of spleens […] at 100 mg/kg, po dosed on alternating days (7 to 15 days post infection) by PCR analysis (reference value: 1.603%); format: functional

IC50 (Trypanosoma cruzi [1]) | IC50 (Trypanosoma cruzi [2]) | IC50 (Trypanosoma cruzi [3]) | IC50 (Trypanosoma cruzi [4]) | IC50 (Trypanosoma cruzi [5]) | IC50 (Trypanosoma cruzi [6]) | IC50 (Trypanosoma cruzi [7]) | IC50 (Trypanosoma cruzi [8]) | IC50 (Trypanosoma cruzi [9]) | Structure (SMILES) | IC50 (Vero) | inhibition (INH) (Trypanosoma cruzi [10]) | inhibition (INH) (Trypanosoma cruzi [11]) | inhibition (INH) (Trypanosoma cruzi [12]) | Activity (Trypanosoma cruzi [13]) | Activity (Trypanosoma cruzi [14]) | Spleen weight percent (Trypanosoma cruzi [15])
2.5 µM | 0.8 µM | 0.7 µM | 4.7 µM | 2 µM | 2.3 µM | 21.2 µM | 24.2 µM | 37.5 µM | COc1cc(Cl)ccc1N1CCN(CCC(=O)c2cc(C)sc2C)CC1 | 138 µM | – | – | – | – | – | –
21.9 µM | 19.3 µM | 32.3 µM | 48.2 µM | 8.1 µM | 6.6 µM | 40.6 µM | 21.4 µM | 43.2 µM | O=C(CCN1CCN(c2ccc(C(F)(F)F)cc2)CC1)c1csc2ccccc12 | 237 µM | – | – | – | – | – | –
1.4 µM | 1.2 µM | 0.58 µM | 15.6 µM | 11.6 µM | 0.08 µM | 18.8 µM | 11.4 µM | 50.9 µM | O=C(CCN1CCN(c2ccc([N+](=O)[O-])cc2)CC1)c1ccc2c(c1)OCO2 | 276 µM | – | – | – | – | – | –
14.1 µM | 10 µM | 46.9 µM | 28 µM | 7.7 µM | 22.3 µM | 24.1 µM | 16.3 µM | 21.8 µM | O=C(CCN1CCN(c2ccc(Cl)cc2)CC1)c1ccsc1 | 65.8 µM | – | – | – | – | – | –
30.6 µM | 25.3 µM | 31.4 µM | 42.3 µM | 10.1 µM | 12.8 µM | 23.6 µM | 26.3 µM | 43.2 µM | O=C(CCN1CCN(c2ccc(Cl)cc2)CC1)c1csc2ccccc12 | 157 µM | – | – | – | – | – | –
50.6 µM | 27.9 µM | 21.8 µM | 21.8 µM | 17.6 µM | 23.7 µM | 17.8 µM | 13 µM | 14.2 µM | O=C(CCN1CCN(c2ccc(C(F)(F)F)cc2)CC1)c1ccc2c(c1)OCO2 | 48.7 µM | – | – | – | – | – | –

Second part, the molecule before the results:

Structure (SMILES) | IC50 (Trypanosoma cruzi [1]) | IC50 (Trypanosoma cruzi [2]) | IC50 (Trypanosoma cruzi [3]) | IC50 (Trypanosoma cruzi [4]) | IC50 (Trypanosoma cruzi [5]) | IC50 (Trypanosoma cruzi [6]) | IC50 (Trypanosoma cruzi [7]) | IC50 (Trypanosoma cruzi [8]) | IC50 (Trypanosoma cruzi [9]) | IC50 (Vero) | inhibition (INH) (Trypanosoma cruzi [10]) | inhibition (INH) (Trypanosoma cruzi [11]) | inhibition (INH) (Trypanosoma cruzi [12]) | Activity (Trypanosoma cruzi [13]) | Activity (Trypanosoma cruzi [14]) | Spleen weight percent (Trypanosoma cruzi [15])
O=C(Cn1ccnc1[N+](=O)[O-])NCc1ccccc1 [BENZNIDAZOLE] | – | 23.7 µM | 12.6 µM | – | 21.7 µM | 12.8 µM | – | – | 6.2 µM | – | 20% | 30% | 22% | Active | Active | 0.837%
O=C(CCN1CCN(c2ccc(Cl)cc2)CC1)c1csc2ccc(F)cc12 | 28.5 µM | 13.2 µM | 9.6 µM | 9.6 µM | 14.8 µM | 21.8 µM | 30.1 µM | 17.6 µM | 19.6 µM | 246 µM | – | – | – | – | – | –
O=C(CCN1CCN(c2ccc([N+](=O)[O-])cc2)CC1)c1ccc2ccccc2c1 | 3.4 µM | 5.4 µM | 3.9 µM | 6.9 µM | 8.6 µM | 6.9 µM | 27.7 µM | 20.3 µM | 26.4 µM | 74.3 µM | – | – | – | – | – | –
O=C(CCN1CCN(c2ccc(C(F)(F)F)cc2)CC1)c1ccc2ccccc2c1 | 1.23 µM | 2.6 µM | 8.3 µM | 4.2 µM | 20.5 µM | 6.6 µM | 15.3 µM | 8.3 µM | 36.5 µM | 30.1 µM | – | – | – | – | – | –
O=C(CCN1CCN(c2ccc([N+](=O)[O-])cc2)CC1)c1csc2ccc(F)cc12 | 36.6 µM | 19.8 µM | 43.3 µM | 48.1 µM | 8.8 µM | 52.4 µM | 39.4 µM | 16.3 µM | 4.1 µM | 554 µM | – | – | – | – | – | –
O=C(CCN1CCN(Cc2ccccc2)CC1)c1csc2ccccc12 | 29.7 µM | 31.7 µM | 43.3 µM | 30.1 µM | 21.7 µM | 32.3 µM | 42.5 µM | 18.7 µM | 20.8 µM | 130 µM | – | – | – | – | – | –
O=C(CCN1CCN(c2ccc(Cl)cc2)CC1)c1ccc2c(c1)OCO2 | 2.5 µM | 1.7 µM | 46.3 µM | 69.1 µM | 11.2 µM | 29.3 µM | 12.6 µM | 6.2 µM | 16.8 µM | 0.3 µM | – | – | – | – | – | –
O=C(CCN1CCN(c2ccc(F)cc2)CC1)c1ccc2ccccc2c1 | 49 µM | 23.9 µM | 24.6 µM | 27.6 µM | 20.3 µM | 25.5 µM | 24.1 µM | 12.4 µM | 10.7 µM | 103 µM | – | – | – | – | – | –
O=C(CCN1CCN(c2ccc(F)cc2)CC1)c1ccc2c(c1)OCO2 | 97 µM | 22.4 µM | 34.6 µM | 200 µM | 22.3 µM | 56.3 µM | 17.6 µM | 14.8 µM | 63.4 µM | 323 µM | – | – | – | – | – | –
O=C(CCN1CCN(Cc2cccc(F)c2)CC1)c1csc2ccccc12 | 86.7 µM | 22.6 µM | 39.5 µM | 28.9 µM | 20 µM | 27.3 µM | 53.9 µM | 32 µM | 86.3 µM | 70.8 µM | – | – | – | – | – | –
